ChEMBL document CHEMBL3286129, “Optimization of peptidomimetic boronates bearing a P3 bicyclic scaffold as proteasome inhibitors” (Eur J Med Chem, 2014)
Activity calls are given as the source filed them. No cut-off for these calls is given here.

Legend:
[1] = tested on: MCF7; experiment: Growth inhibition of human MCF7 cells; assay type: functional
[2] = Growth inhibition of human LOXIMVI cells; assay type: functional; details: LOX IMVI
[3] = tested on: A498; experiment: Growth inhibition of human A498 cells; assay type: functional
[4] = Growth inhibition of human HCT15 cells; assay type: functional
[5] = tested on: TK-10; experiment: Growth inhibition of human TK10 cells; assay type: functional
[6] = molecular target: T1, Proteasome Macropain subunit MB1 (Homo sapiens) (UniProt P28074); experiment: Inhibition of chymotrypsin-like activity of 20S proteasome in human erythrocytes using Suc-Leu-Leu-Val-Tyr-AMC as substrate at 20 uM by fluorescence assay relative to control
T1 sequence (whole entry): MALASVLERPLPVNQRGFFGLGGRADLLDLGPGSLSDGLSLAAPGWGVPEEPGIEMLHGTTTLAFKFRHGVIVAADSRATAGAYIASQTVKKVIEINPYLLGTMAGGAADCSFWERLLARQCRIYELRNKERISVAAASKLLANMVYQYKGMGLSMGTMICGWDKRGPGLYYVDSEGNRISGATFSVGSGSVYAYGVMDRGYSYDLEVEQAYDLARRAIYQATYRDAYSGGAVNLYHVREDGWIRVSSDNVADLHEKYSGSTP
Outline: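 Single inhibitor concentration, equivalent DMSO as negative control. AMC fluorescence read at ex 380/em 460 nm; percent inhibition of ChT-L activity.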

[7] = tested on: T47D; experiment: Growth inhibition of human T47D cells; assay type: functional
[8] = tested on: NCI-H460; experiment: Growth inhibition of human NCI-H460 cells; assay type: functional
[9] = molecular target: Chymotrypsinogen A (Bos taurus, UniProt P00766); experiment: Inhibition of bovine pancreatic alpha-chymotrypsin using Suc-Leu-Leu-Val-Tyr-AMC as substrate by fluorescence assay; details: read-out: Ki
Outline: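 Enzyme incubated at 20 °C in 50 mM Tris pH 8.0, 100 mM NaCl, 5 mM EDTA, 7.5% DMSO with varied inhibitor concentrations. Substrate hydrolysis followed for 10 min. Ki from progress curves; mean of three determinations.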

[10] = Growth inhibition of human Hs 578T cells; assay type: functional
[11] = tested on: RPMI-8226; experiment: Growth inhibition of human RPMI8226 cells; assay type: functional
[12] = tested on: SK-MEL-5; experiment: Growth inhibition of human SK-MEL-5 cells; assay type: functional
[13] = tested on: NCI-H522; experiment: Growth inhibition of human NCI-H522 cells; assay type: functional
[14] = tested on: HT-29; experiment: Growth inhibition of human HT-29 cells; assay type: functional
[15] = tested on: SK-MEL-2; experiment: Growth inhibition of human SK-MEL-2 cells; assay type: functional
[16] = Growth inhibition of human BT549 cells; assay type: functional
[17] = Cytotoxicity against human melanoma cells assessed as cell growth at 10 uM relative to control; assay type: functional; details: read-out: Activity
Outline: (§1)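 Single-concentration screen against a panel of human cancer cell lines. Each value is the mean percent growth across the cell lines of that tumour subpanel.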

[18] = tested on: NCI-H23; experiment: Growth inhibition of human NCI-H23 cells; assay type: functional
[19] = tested on: CAKI-1; experiment: Growth inhibition of human CAKI-1 cells; assay type: functional
[20] = Cytotoxicity against human NSCLC cells assessed as cell growth at 10 uM relative to control; assay type: functional; details: read-out: Activity; outline: as §1
[21] = tested on: KM12; experiment: Growth inhibition of human KM12 cells; assay type: functional
[22] = Growth inhibition of human UO31 cells; assay type: functional; details: UO-31
[23] = tested on: SK-OV-3; experiment: Growth inhibition of human SKOV3 cells; assay type: functional
[24] = tested on: SNB-75; experiment: Growth inhibition of human SNB75 cells; assay type: functional
[25] = molecular target: Proteasome Macropain subunit (Homo sapiens) (UniProt P49721); experiment: Inhibition of trypsin-like activity of 20S proteasome in human erythrocytes using Boc-Leu-Arg-Arg-AMC as substrate by fluorescence assay; assay type: cell-based
Chain of Proteasome Macropain subunit (Homo sapiens) (P49721 whole entry): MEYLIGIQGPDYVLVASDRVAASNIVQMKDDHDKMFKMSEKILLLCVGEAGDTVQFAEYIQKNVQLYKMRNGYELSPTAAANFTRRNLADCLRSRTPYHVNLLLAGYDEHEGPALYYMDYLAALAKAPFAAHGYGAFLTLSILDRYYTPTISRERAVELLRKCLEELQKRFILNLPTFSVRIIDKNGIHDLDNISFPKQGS
Outline: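 Human 20S proteasome 0.0025 mg/mL at 30 °C in 50 mM Tris pH 7.4, 50 mM NaCl, 0.5 mM EDTA, 0.03% SDS, 7.5% DMSO. Varied inhibitor concentrations; AMC release monitored continuously for 10 min, ex 380/em 460 nm. Ki derived from progress-curve IC50 fit.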

[26] = Growth inhibition of human OVCAR3 cells; assay type: functional; details: OVCAR-3
[27] = tested on: Malme-3M; experiment: Growth inhibition of human MALME-3M cells; assay type: functional
[28] = tested on: U-251; experiment: Growth inhibition of human U251 cells; assay type: functional
[29] = tested on: SNB-19; experiment: Growth inhibition of human SNB19 cells; assay type: functional
[30] = tested on: HL-60(TB); experiment: Growth inhibition of human HL-60(TB) cells; assay type: functional; details: read-out: LC50 (the source's name)
[31] = molecular target: T2, Proteasome Macropain subunit MB1 (Homo sapiens, UniProt P28074); experiment: Inhibition of chymotrypsin-like activity of 20S proteasome in human erythrocytes using Suc-Leu-Leu-Val-Tyr-AMC as substrate by fluorescence assay; details: read-out: Ki
T2 sequence (P28074 whole entry): T1 sequence (whole entry)

[32] = tested on: M14; experiment: Growth inhibition of human M14 cells; assay type: functional
[33] = Cytotoxicity against human breast cancer cells assessed as cell growth at 10 uM relative to control; assay type: functional; details: Cancer cell lines, read-out: Activity; outline: as §1
[34] = tested on: HOP-62; experiment: Growth inhibition of human HOP62 cells; assay type: functional
[35] = read-out: LC50 (the source's name)

## CC(C)C[C@H](NC(=O)CCn1ccc2ccc(Br)cc2c1=O)B(O)O
[1]
  GI50: 0.39 µM
  TGI: > 100 µM
[1]; [35]
  CC50: > 100 µM
[2]
  GI50: 0.22 µM
  TGI: 0.61 µM
[3]
  GI50: 0.13 µM
  LC50: > 100 µM
  TGI: 0.74 µM
[4]; HCT-15
  GI50: 1.61 µM
  TGI: 22.1 µM
[4]; HCT-15, read-out: LC50 (the source's name)
  CC50: > 100 µM
[5]
  GI50: 0.37 µM
  LC50: > 100 µM
  TGI: 15.6 µM
[6]
  inhibition: > 40%
[7]
  GI50: 0.78 µM
  TGI: 6.09 µM
[7]; [35]
  CC50: > 100 µM
[8]
  GI50: 3.18 µM
  LC50: > 100 µM
  TGI: > 100 µM
[9]
  Ki: 23.7 µM
[10]
  GI50: 0.43 µM
  TGI: 6.2 µM
[10]; [35]
  CC50: > 100 µM
[11]
  GI50: 0.32 µM
  TGI: > 100 µM
[11]; [35]
  CC50: > 100 µM
[12]
  GI50: 0.37 µM
  LC50 (concentration killing 50% of cells): 82.5 µM
  TGI: 3.11 µM
[13]
  GI50: 0.3 µM
  LC50: > 100 µM
  TGI: 2.25 µM
[14]
  GI50: 0.45 µM
  LC50: > 100 µM
  TGI: > 100 µM
[15]
  GI50: 0.46 µM
  LC50: > 100 µM
  TGI: 4.56 µM
[16]; BT-549
  GI50: 0.36 µM
  TGI: 4.32 µM
[16]; BT-549, read-out: LC50 (the source's name)
  CC50: > 100 µM
[17]
  growth at 10 µM: -19.2%
[18]
  GI50: 1.59 µM
  TGI: > 100 µM
[18]; [35]
  CC50: > 100 µM
[19]
  GI50: 0.47 µM
  TGI: 10 µM
[19]; [35]
  CC50: > 100 µM
[20]
  growth at 10 µM: 8.79%
[21]
  GI50: 1.33 µM
  LC50: > 100 µM
  TGI: 4.38 µM
[22]
  GI50: 0.98 µM
  LC50: > 100 µM
  TGI: 15.4 µM
[23]
  GI50: 2.36 µM
  LC50: > 100 µM
  TGI: 71.5 µM
[24]
  GI50: 0.46 µM
  LC50: > 100 µM
  TGI: 3.82 µM
[25]
  inhibition: inactive
[26]
  GI50: 0.33 µM
  LC50 (concentration killing 50% of cells): 10.6 µM
  TGI: 1.21 µM
[27]
  GI50: 0.68 µM
  TGI: 7.95 µM
[27]; [35]
  CC50: > 100 µM
[28]
  GI50: 1.18 µM
  TGI: > 100 µM
[28]; [35]
  CC50: > 100 µM
[29]
  GI50: 0.96 µM
  TGI: > 100 µM
[29]; [35]
  CC50: > 100 µM
[30]
  CC50: > 100 µM
[31]
  Ki: 0.06 µM
[32]
  GI50: 0.36 µM
  LC50 (concentration killing 50% of cells): > 100 µM
  TGI: 3.88 µM
[33]
  growth at 10 µM: 2.31%
[34]
  GI50: 2.63 µM
  TGI: 9.29 µM
[34]; [35]
  CC50: > 100 µM
